Assay results taken from ChEMBL document CHEMBL1134324, “Chemosensitization of a multidrug-resistant Leishmania tropica line by new sesquiterpenes from Maytenus magellanica and Maytenus chubutensis” (J Med Chem, 2001).

Experiments:
Format in all cases: functional
[1] = system: Leishmania tropica; assay: Growth inhibition of MDR (DNM-R150) L. Tropica line at 15 uM concentration
Summary of the method: (§1)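 Daunomycin-resistant (DNM-R150) promastigotes, log phase, 3 × 10⁵ cells per well, co-exposed to 150 μM DNM plus sesquiterpene (DMSO stock diluted in medium; final DMSO ≤0.3%). Incubated 72 h at 28 °C in RPMI 1640-modified medium with 20% heat-inactivated FBS. MTT added for 4 h, formazan dissolved in 20% SDS, A540 read. %GI calculated relative to control cells given the same DNM without modulator.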

[2] = system: Leishmania tropica; assay: Growth inhibition of MDR (DNM-R150) L. Tropica line at 30 uM concentration; summary of the method: as §1
[3] = system: Leishmania tropica; assay: Growth inhibition of MDR (DNM-R150) L. Tropica line at 7.5 uM concentration; summary of the method: as §1
[4] = system: Leishmania tropica; assay: Growth inhibition of wild type L. Tropica parasite at 15 uM concentration
Summary of the method: (§2)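 Intrinsic toxicity assay on wild-type LRC clone promastigotes, log phase, 3 × 10⁵ cells per well, exposed to sesquiterpene without DNM (DMSO stock diluted in medium; final DMSO ≤0.3%). Incubated 72 h at 28 °C in RPMI 1640-modified medium with 20% FBS. Viability read by MTT (4 h, SDS solubilization, 540 nm). Survival is absorbance ratio to untreated control, expressed as %GI.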

[5] = system: Leishmania tropica; assay: Growth inhibition of wild type L. Tropica parasite at 30 uM concentration; summary of the method: as §2
[6] = system: Leishmania tropica; assay: Growth inhibition of wild type L. Tropica parasite at 7.5 uM concentration; summary of the method: as §2

CC(=O)O[C@@H]1[C@H](OC(=O)c2ccccc2)[C@@]2(C)[C@@H](OC(=O)c3ccccc3)CC3[C@@H](OC(C)=O)C2(OC3(C)C)[C@@](C)(O)[C@H]1OC(=O)c1cccnc1 (some centres undefined)
inhibition [1]: 30.7%
inhibition [2]: 69.5%
inhibition [3]: 10%
inhibition [4]: 0.7%
inhibition [5]: 3.7%
inhibition [6]: 2.2%

CC(=O)OC[C@]12[C@@H](OC(=O)c3ccccc3)CC3[C@@H](OC(=O)c4ccccc4)C1(OC3(C)C)[C@@](C)(O)C[C@@H](OC(=O)c1cccnc1)[C@@H]2OC(C)=O (some centres undefined)
inhibition [1]: 91.3%
inhibition [2]: 94.8%
inhibition [3]: 80.7%
inhibition [4]: 25.8%
inhibition [5]: 45%
inhibition [6]: 8.2%

CC(=O)O[C@@H]1[C@H](OC(=O)c2ccccc2)[C@@]2(C)[C@@H](OC(=O)/C=C/c3ccccc3)C[C@H]3[C@@H](OC(C)=O)[C@]2(OC3(C)C)[C@@](C)(O)[C@H]1OC(=O)c1cccnc1
inhibition [1]: 13.5%
inhibition [2]: 45%
inhibition [3]: 7.3%
inhibition [4]: 1.5%
inhibition [5]: 1.9%
inhibition [6]: 1.5%

CC(=O)O[C@@H]1C2[C@H](OC(C)=O)[C@H](OC(=O)c3ccccc3)[C@]3(C)[C@@H](OC(=O)c4ccccc4)[C@H](OC(=O)c4ccccc4)C[C@](C)(O)C13OC2(C)C (some centres undefined)
inhibition [1]: 82.2%
inhibition [2]: 92%
inhibition [3]: 60.3%
inhibition [4]: 19.7%
inhibition [5]: 16.2%
inhibition [6]: 9.7%

CC(=O)O[C@H]1[C@H](O)[C@@H](C)C23OC(C)(C)C(C[C@H](OC(=O)c4ccccc4)[C@]2(C)[C@H]1OC(=O)c1ccccc1)[C@H]3OC(C)=O (some centres undefined)
inhibition [1]: 54%
inhibition [2]: 77.5%
inhibition [3]: 32%
inhibition [4]: 3.5%
inhibition [5]: 11.7%
inhibition [6]: 0%

CC(=O)OC[C@]12[C@@H](OC(=O)c3ccccc3)CC3[C@@H](OC(=O)c4ccccc4)C1(OC3(C)C)[C@H](C)C[C@@H](OC(=O)c1cccnc1)[C@@H]2OC(C)=O (some centres undefined)
inhibition [1]: 87.9%
inhibition [2]: 93.7%
inhibition [3]: 83.7%
inhibition [4]: 27.5%
inhibition [5]: 35%
inhibition [6]: 11.5%

CC(=O)O[C@H]1C[C@](C)(O)C23CC(C[C@H](OC(=O)c4ccccc4)[C@]2(C)[C@H]1OC(=O)c1ccccc1)C(C)(C)O3 (some centres undefined)
inhibition [1]: 89.7%
inhibition [2]: 94%
inhibition [3]: 82%
inhibition [4]: 4.1%
inhibition [5]: 13.3%
inhibition [6]: 5.3%

CC(=O)O[C@@H]1C2[C@H](OC(C)=O)[C@H](OC(=O)c3ccccc3)[C@]3(C)[C@@H](OC(=O)c4ccccc4)[C@H](OC(=O)c4cccnc4)C[C@@H](C)C13OC2(C)C (some centres undefined)
inhibition [1]: 79.3%
inhibition [2]: 94.5%
inhibition [3]: 42.2%
inhibition [4]: 13%
inhibition [5]: 13.3%
inhibition [6]: 1.7%

CC(=O)O[C@@H]1[C@H](OC(=O)c2ccccc2)[C@@]2(C)[C@@H](OC(=O)c3ccccc3)[C@@H](OC(C)=O)C3CC2(OC3(C)C)[C@@](C)(O)[C@H]1OC(C)=O (some centres undefined)
inhibition [1]: 65%
inhibition [2]: 90%
inhibition [3]: 39%
inhibition [4]: 14.4%
inhibition [5]: 23%
inhibition [6]: 1.7%

CC(=O)O[C@H]1C[C@](C)(O)C23CC(C[C@H](OC(=O)/C=C/c4ccccc4)[C@]2(C)[C@H]1OC(=O)c1ccccc1)C(C)(C)O3 (some centres undefined)
inhibition [1]: 92.8%
inhibition [2]: 94.3%
inhibition [3]: 88.2%
inhibition [4]: 7.3%
inhibition [5]: 7.5%
inhibition [6]: 0%

CC(=O)O[C@@H]1[C@H](OC(=O)c2cccnc2)[C@@]2(C)[C@@H](OC(=O)c3ccccc3)[C@@H](OC(C)=O)C3CC2(OC3(C)C)[C@@](C)(O)[C@H]1OC(=O)c1ccccc1 (some centres undefined)
inhibition [1]: 44%
inhibition [2]: 69.7%
inhibition [3]: 21.4%
inhibition [4]: 12.9%
inhibition [5]: 19.7%
inhibition [6]: 0%

CC(=O)O[C@@H]1[C@H](OC(=O)/C=C/c2ccccc2)[C@@]2(C)[C@@H](OC(=O)c3ccccc3)CC3CC2(OC3(C)C)[C@@](C)(O)[C@H]1OC(=O)c1cccnc1 (some centres undefined)
inhibition [1]: 90.3%
inhibition [2]: 94.7%
inhibition [3]: 82%
inhibition [4]: 3.7%
inhibition [5]: 7.5%
inhibition [6]: 2.5%

CC(=O)O[C@@H]1[C@H](OC(=O)c2cccnc2)[C@@]2(C)[C@@H](OC(=O)c3ccccc3)[C@@H](OC(=O)c3ccccc3)C3CC2(OC3(C)C)[C@@](C)(O)[C@H]1OC(C)=O (some centres undefined)
inhibition [1]: 54%
inhibition [2]: 89%
inhibition [3]: 23.9%
inhibition [4]: 6%
inhibition [5]: 11%
inhibition [6]: 0.5%

CC(=O)O[C@@H]1[C@H](OC(=O)c2ccccc2)[C@@]2(C)[C@@H](OC(=O)c3ccccc3)[C@@H](OC(=O)c3ccccc3)C3CC2(OC3(C)C)[C@@](C)(O)[C@H]1OC(C)=O (some centres undefined)
inhibition [1]: 79%
inhibition [2]: 93%
inhibition [3]: 48.7%
inhibition [4]: 15.8%
inhibition [5]: 20.5%
inhibition [6]: 0.5%
